What was measured:
Details in all cases: stereoisomer not certain
OR4M2 (Homo sapiens) = OR4M2 (Homo sapiens) (UniProt Q8NGB6)
Summary of the method: (§1)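 Assay methods differ from source to source, frequently being transient luciferase assays in mammalian cell lines. For each receptor–molecule pair, the label responsive (active) applies when the original authors judged the measured signal statistically different from baseline, and non-responsive (inactive) applies otherwise.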

OR4M2B (Homo sapiens) = OR4M2B (Homo sapiens) (UniProt A0A0X1KG70)
Summary of the method: as §1

OR4N2 (Homo sapiens) = OR4N2 (Homo sapiens) (UniProt Q8NGD1)
Summary of the method: as §1

OR4N4 (Homo sapiens) = OR4N4 (Homo sapiens) (UniProt Q8N0Y3)
Summary of the method: as §1

OR4N4C (Homo sapiens) = OR4N4C (Homo sapiens) (UniProt A0A096LPK9)
Summary of the method: as §1

OR4N5 (Homo sapiens) = OR4N5 (Homo sapiens) (UniProt Q8IXE1)
Summary of the method: as §1

OR4M1 H277N V279L L284H = system: OR4M1 H277N V279L L284H
Summary of the method: as §1

OR4N2 A57V I76T = system: OR4N2 A57V I76T
Summary of the method: as §1

OR4N2 R260C F279L R290H = system: OR4N2 R260C F279L R290H
Summary of the method: as §1

OR4N2 = system: OR4N2
Summary of the method: as §1

Measured: odorant receptor agonist call

OR4N5 (Homo sapiens), sequence (Q8IXE1 whole entry): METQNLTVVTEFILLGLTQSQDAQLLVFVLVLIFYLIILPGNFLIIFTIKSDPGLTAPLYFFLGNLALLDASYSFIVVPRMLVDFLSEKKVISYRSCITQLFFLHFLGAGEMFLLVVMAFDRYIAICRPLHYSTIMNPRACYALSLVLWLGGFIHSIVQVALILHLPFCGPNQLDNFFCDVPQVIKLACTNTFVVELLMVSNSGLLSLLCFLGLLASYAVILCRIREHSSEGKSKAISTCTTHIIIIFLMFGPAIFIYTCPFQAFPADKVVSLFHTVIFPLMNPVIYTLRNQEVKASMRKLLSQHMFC
OR4M2 (Homo sapiens), sequence (Q8NGB6 whole entry): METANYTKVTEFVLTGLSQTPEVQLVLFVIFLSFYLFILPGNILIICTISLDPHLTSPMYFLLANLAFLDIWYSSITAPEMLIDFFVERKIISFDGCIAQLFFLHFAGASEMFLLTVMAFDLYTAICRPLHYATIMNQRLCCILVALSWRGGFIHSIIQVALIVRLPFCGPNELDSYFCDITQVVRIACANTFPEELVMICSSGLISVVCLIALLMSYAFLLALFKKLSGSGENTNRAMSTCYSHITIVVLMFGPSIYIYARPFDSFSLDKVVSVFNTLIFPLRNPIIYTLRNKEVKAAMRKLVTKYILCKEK
OR4N2 (Homo sapiens), sequence (Q8NGD1 whole entry): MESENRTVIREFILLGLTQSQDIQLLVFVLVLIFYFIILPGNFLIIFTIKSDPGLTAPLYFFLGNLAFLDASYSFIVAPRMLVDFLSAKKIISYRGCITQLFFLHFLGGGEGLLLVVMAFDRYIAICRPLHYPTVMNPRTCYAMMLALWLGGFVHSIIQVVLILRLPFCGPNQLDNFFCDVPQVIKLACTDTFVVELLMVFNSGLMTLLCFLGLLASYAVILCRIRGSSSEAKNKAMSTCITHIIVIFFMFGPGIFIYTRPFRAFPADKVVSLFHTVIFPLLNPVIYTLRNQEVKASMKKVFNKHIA
OR4N4 (Homo sapiens), sequence (Q8N0Y3 whole entry): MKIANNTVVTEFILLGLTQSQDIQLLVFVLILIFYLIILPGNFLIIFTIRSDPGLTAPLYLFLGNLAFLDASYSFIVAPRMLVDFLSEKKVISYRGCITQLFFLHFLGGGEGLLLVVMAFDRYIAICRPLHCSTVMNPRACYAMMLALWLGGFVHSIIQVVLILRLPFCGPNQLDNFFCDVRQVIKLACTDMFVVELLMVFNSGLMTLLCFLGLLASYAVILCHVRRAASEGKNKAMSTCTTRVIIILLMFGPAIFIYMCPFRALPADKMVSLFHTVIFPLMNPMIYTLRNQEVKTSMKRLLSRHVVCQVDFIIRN
OR4M2B (Homo sapiens), sequence (A0A0X1KG70 whole entry): as the sequence (Q8NGB6 whole entry) above, with G96E, F225L, M239V, R284H counted along it
OR4N2, sequence (as listed by the source): as the sequence (Q8NGD1 whole entry) above, with I76T counted along it
OR4N4C (Homo sapiens), sequence (A0A096LPK9 whole entry): as the sequence (Q8N0Y3 whole entry) above, with M259I counted along it

Cc1c([N+](=O)[O-])c(C)c([N+](=O)[O-])c(C(C)(C)C)c1[N+](=O)[O-]
inactive: OR4M2 (Homo sapiens) | OR4M2B (Homo sapiens) | OR4N2 (Homo sapiens) | OR4N4 (Homo sapiens) | OR4N4C (Homo sapiens) | OR4N5 (Homo sapiens)

C=CCOC(=O)Cc1ccccc1
not listed: OR4M2B (Homo sapiens) | OR4N4C (Homo sapiens)
inactive: all other assays above
